Results on four molecules are retold here after ChEMBL document CHEMBL3808362, “Affinity-Guided Design of Caveolin-1 Ligands for Deoligomerization” (J Med Chem, 2016).

Each structure is given as a SMILES string. Activity calls are given as the source filed them. The calls are words filed in the database; no cut-off is given here. Peptide text beside a SMILES is read from it. Bounds are passed on as bounds.

As a reminder, the Kd is the concentration at which binding is half-saturated.

Series [1] deals with T1, Caveolin-1 (Homo sapiens, UniProt Q03135).
T1 sequence (Q03135 whole entry): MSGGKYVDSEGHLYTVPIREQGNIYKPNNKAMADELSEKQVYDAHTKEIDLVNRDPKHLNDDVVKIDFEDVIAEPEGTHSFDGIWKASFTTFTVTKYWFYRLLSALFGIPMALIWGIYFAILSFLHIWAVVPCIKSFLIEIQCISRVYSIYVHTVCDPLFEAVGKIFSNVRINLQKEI
Nature of the series: Binding affinity to human CAV (1 to 104 residues) expressed in Escherichia coli BL21-DE3 by isothermal titration calorimetric analysis. On the technique in general: In ITC the heat of successive injections is recorded.

The species entered for series [2] is Gallus gallus. Nature of the series: Binding affinity to rhodamine-labeled hen egg white lysozyme by SPOT screening assay. In outline: (§1)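 Peptides synthesized on cellulose SPOT arrays with a double β-Ala linker, screened in duplicate sheets against rhodamine-labeled protein. Sheets were washed and blocked, and SPOT fluorescence was quantified as relative apparent binding. Signal from blank linker-only SPOTs was subtracted on each sheet.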

Series [3] concerns the target Albumin (Bos taurus, UniProt P02769). Nature of the series: Binding affinity to rhodamine-labeled bovine serum albumin by SPOT screening assay. As to conditions: cattle, isolated protein. The series is classed as ADME. In outline:
as §1

Series [4] deals with T2, Caveolin-1 (Homo sapiens) (UniProt Q03135).
T2 sequence (whole entry): T1 sequence (Q03135 whole entry)
Nature of the series: Inhibition of oligomerization of human soluble full length variant CAV at 10 uM by dynamic light scattering analysis. The gist of the method:
(§2)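 Soluble full-length CAV variant (CAV(FLV)) forms oligomers spontaneously. These were incubated with peptide, and particle size was measured by dynamic light scattering as average diameter and polydispersity. For line 7, incubation was under reducing conditions to disrupt the peptide's disulfide dimerization.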

Series [5] addresses T2, Caveolin-1 (Homo sapiens). Nature of the series: Inhibition of oligomerization of human soluble full length variant CAV by dynamic light scattering analysis. The gist of the method:
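CAV(FLV) oligomers were incubated with varied peptide concentrations. Dose dependence was followed by dynamic light scattering as the diameter of separate oligomeric peaks.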

Series [6] is filed under the species Homo sapiens. The series is described as follows: Binding affinity to rhodamine-labeled casein (unknown origin) by SPOT screening assay. In outline:
as §1

Series [7] addresses T2, Caveolin-1 (Homo sapiens). Nature of the series: Inhibition of oligomerization of human soluble full length variant CAV at 10 uM by dynamic light scattering analysis in presence of TCEP. In outline:
as §2

Series [8] concerns the target T2, Caveolin-1 (Homo sapiens). Nature of the series: Binding affinity to rhodamine-labeled human CAV (1 to 104 residues) expressed in Escherichia coli BL21-DE3 by SPOT screening assay. The gist of the method: as §1

Sequence of Albumin (P02769 whole entry): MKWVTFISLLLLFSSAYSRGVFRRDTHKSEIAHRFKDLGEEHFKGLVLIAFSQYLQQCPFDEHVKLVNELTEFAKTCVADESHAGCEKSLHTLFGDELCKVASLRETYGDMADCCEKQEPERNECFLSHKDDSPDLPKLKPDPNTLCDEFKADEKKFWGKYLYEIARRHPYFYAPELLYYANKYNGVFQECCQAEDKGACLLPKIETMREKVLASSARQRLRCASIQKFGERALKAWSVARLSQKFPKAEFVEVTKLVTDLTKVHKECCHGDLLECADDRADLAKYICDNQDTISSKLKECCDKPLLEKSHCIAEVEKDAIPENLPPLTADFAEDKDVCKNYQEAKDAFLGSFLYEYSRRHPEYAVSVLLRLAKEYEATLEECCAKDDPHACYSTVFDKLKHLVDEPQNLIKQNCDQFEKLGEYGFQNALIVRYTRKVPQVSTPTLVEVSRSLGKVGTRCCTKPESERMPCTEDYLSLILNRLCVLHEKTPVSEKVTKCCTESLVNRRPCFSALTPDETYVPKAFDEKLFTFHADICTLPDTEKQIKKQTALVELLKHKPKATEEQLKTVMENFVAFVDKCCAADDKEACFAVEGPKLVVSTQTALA

In series [1], `CC[C@H](C)[C@H](NC(=O)[C@H](CC(C)C)NC(=O)[C@H](CO)NC(=O)[C@H](Cc1cnc[nH]1)NC(=O)[C@@H](NC(=O)[C@H](CC(C)C)NC(=O)[C@H](CO)NC(=O)[C@@H](NC(=O)[C@@H](N)Cc1ccc(O)cc1)[C@@H](C)O)[C@@H](C)CC)C(=O)N[C@@H](CCC(=O)O)C(=O)N[C@@H](CCC(=O)O)C(=O)N[C@@H](CO)C(=O)N[C@@H](CCC(N)=O)C(=O)N[C@@H](CC(N)=O)C(=O)N[C@@H](CCC(N)=O)C(=O)N[C@@H](CCC(N)=O)C(=O)N[C@@H](CCC(=O)O)C(=O)N[C@@H](CCCCN)C(=O)N[C@@H](CCC(N)=O)C(=O)N[C@@H](CCC(=O)O)C(=O)N[C@@H](CCCCN)C(=O)N[C@@H](CCC(=O)O)C(=O)N[C@@H](CC(C)C)C(=O)N[C@@H](CCSC)C(=O)N[C@@H](CCC(=O)O)C(=O)N[C@@H](CC(C)C)C(=O)N[C@@H](CCC(=O)O)C(=O)N[C@@H](CCCNC(=N)N)C(=O)N[C@@H](Cc1c[nH]c2ccccc12)C(=O)NCC(=O)N[C@@H](CO)C(=O)N[C@@H](CCSC)C(=O)N[C@@H](CC(C)C)C(=O)N[C@@H](CCCCN)C(=O)N[C@@H](CS)C(=O)N[C@@H](Cc1ccccc1)C(=O)O` (H-YTSLIHSLIEESQNQQEKQEKELMELERWGSMLKCF-OH) had a Kd not above 155 nM.

For the molecule `CSCC[C@H](NC(=O)[C@H](Cc1c[nH]c2ccccc12)NC(=O)[C@H](CO)NC(=O)[C@@H](N)CS)C(=O)N[C@@H](CCCNC(=N)N)C(=O)N[C@@H](CC(C)C)C(=O)N[C@@H](CCCCN)C(=O)O` (H-CSWMRLK-OH), the result in series [2] and in series [6] was inactive. The Activity entry in series [3] is listed as “Not Active”. Further, the inhibition result in series [4] is “Active”. Also, the inhibition result in series [5] is “Dose-dependent effect”. In series [7], the inhibition entry was “inactive”. Moreover, the outcome in series [8] was Active.

Regarding `CSCC[C@H](NC(=O)[C@H](CO)NC(=O)CNC(=O)[C@H](Cc1c[nH]c2ccccc12)NC(=O)[C@H](CCCNC(=N)N)NC(=O)[C@H](CCC(=O)O)NC(=O)[C@H](CC(C)C)NC(=O)[C@H](CCC(=O)O)NC(=O)[C@H](CCSC)NC(=O)[C@H](CC(C)C)NC(=O)[C@@H](N)CCC(=O)O)C(=O)N[C@@H](CC(C)C)C(=O)N[C@@H](CCCCN)C(=O)N[C@@H](CS)C(=O)N[C@@H](Cc1ccccc1)C(=O)O` (H-ELMELERWGSMLKCF-OH), the outcome in series [8] was Active.

With `CSCC[C@H](NC(=O)[C@H](CO)NC(=O)CNC(=O)[C@H](Cc1c[nH]c2ccccc12)NC(=O)[C@@H](N)CCCNC(=N)N)C(=O)N[C@@H](CC(C)C)C(=O)N[C@@H](CCCCN)C(=O)N[C@@H](CS)C(=O)N[C@@H](Cc1ccccc1)C(=O)O` (H-RWGSMLKCF-OH), in series [8], the outcome was Active.
